Source: PubChem (The Scripps Research Institute Molecular Screening Center)
Rows were chosen to be rich in hits. Some 3% of all compounds tested hit in one or more screens of this group.
5-HT1A blocker: human 5-HT1a receptor antagonists, primary screen, cell-based, CHO, Ga15 NFAT-bla reporter | inhibition, % at 10 µM | AID 612, 2007 | 62,000 tested, 0.68% active | CHO 5-HT1a Ga15 NFAT-bla reporter, antagonist mode | 5-hydroxytryptamine receptor 1A (Homo sapiens), P08908;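 active means inhibition above the mean of all tested compounds plus 3 SD, cut at about 43% in these data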;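 further: receptor stimulated by 5-CT agonist at 100 nM near EC80; beta-lactamase reporter measured by ratiometric fluorescence of a cleavable substrate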
HTR1A agonist: human 5-HT1a receptor agonists, primary screen, cell-based, CHO, Ga15 NFAT-bla reporter; 5-hydroxytryptamine receptor 1A (Homo sapiens), P08908; CHO 5-HT1a Ga15 NFAT-bla reporter, FRET ratio; 0% basal, 100% maximal reference agonist; activation, % at 10 µM; 65,000 tested, 0.56% active; AID 567, 2006;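 active means activation above the screen-wide mean activation plus 3 SD, cut at about 19% in these data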
5HT1E ag: 5-HT1E receptor agonists, primary screen, cell-based, HTS; 5-hydroxytryptamine receptor 1E (Homo sapiens), P28566; CHO 5-HT1E Ga15 NFAT-bla reporter, FRET; 0% DMSO wells, 100% control agonist wells; activation, % at 6 µM; 65,000 tested, 0.69% active;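 active means activation above a set limit, the screen-wide mean activation plus 3 SD, cut at about 8.5% in these data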
S1P3 agonist: human S1P3 receptor agonists, primary screen, cell-based, primary and confirmation, NFAT-BLA reporter; Sphingosine 1-phosphate receptor 3 (Homo sapiens), Q99500; activation, % at 4.5 µM; AID 373, 2006; 60,000 tested, 0.1% active; S1P3 NFAT-BLA reporter cells, agonism, FRET ratio; relative to 1 µM S1P, basal subtracted;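 active means activation above the screen-wide mean plus 3 SD, cut at about 4.5% in these data, passing the limit was not always enough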
Target sequence (Q99500 whole entry, looked up): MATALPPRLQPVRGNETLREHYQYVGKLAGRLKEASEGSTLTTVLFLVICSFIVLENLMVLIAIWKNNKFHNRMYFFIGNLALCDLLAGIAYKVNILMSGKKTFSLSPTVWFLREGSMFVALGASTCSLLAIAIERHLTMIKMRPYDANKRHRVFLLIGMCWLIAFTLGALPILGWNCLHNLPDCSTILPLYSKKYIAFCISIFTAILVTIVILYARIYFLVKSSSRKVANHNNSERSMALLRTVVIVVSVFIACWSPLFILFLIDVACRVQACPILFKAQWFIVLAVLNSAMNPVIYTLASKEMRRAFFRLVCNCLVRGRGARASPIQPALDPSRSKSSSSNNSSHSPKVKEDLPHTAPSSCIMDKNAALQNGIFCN
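Benchmarks: high control 1 µM S1P / System: stable CHO line with human S1P3, Gα16, NFAT-BLA reporter / Dosing: single compound concentration, 4.5 µM final / Timing: 4 h compound at 37 °C, 2 h substrate at RT / Measured by: FRET β-lactamase substrate fluorescence, excitation 405 nm, 460/535 nm emission ratio, background-subtracted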
S1P1 ag pot: S1P1 agonists and agonism potentiators, primary screen, cell-based, primary and confirmation screens, CRE-bla reporter. Sphingosine 1-phosphate receptor 1 (Homo sapiens), P21453. S1P1 CRE-bla cells, forskolin, beta-lactamase FRET, potentiator mode; S1P1 agonist co-added at EC20, 2 nM; 100% = saturating reference agonist, 0% = basal. activation, % at 9.5 µM. 56,000 tested, 0.57% active. AID 449, 2006;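 active means activation above a cutoff set at the mean activation of all tested compounds plus 3 SD, cut at about 54% in these data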;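 further: forskolin at 4 µM as EC80 and the EC20 agonist is SEW2871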
HTR1E antagonist: 5-HT1E receptor antagonists, primary screen, cell-based, HTS | 5-hydroxytryptamine receptor 1E (Homo sapiens), P28566 | 65,000 tested, 0.99% active | AID 571, 2007 | CHO 5-HT1E Ga15 NFAT-bla reporter, FRET, antagonist | inhibition, % at 6 µM;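 active means inhibition above a set limit, the mean inhibition across every tested compound plus 3 SD, cut at about 29% in these data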;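 further: signal is the 460 over 535 nm emission ratio of beta-lactamase substrate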
Numbers stand for hits; 0 = inactive; - = no result shown.

SMILES	5-HT1A blocker	HTR1A agonist	5HT1E ag	S1P3 agonist	S1P1 ag pot	HTR1E antagonist
Cc1ccc(-c2csc(N3CCC(NS(=O)(=O)c4ccc5c(c4)OCCO5)CC3)n2)cc1	0	0	0	0	106.8	0
CC(C)COC(=O)CCNc1n[nH]c(=O)[nH]c1=O	-	0	0	0	0	0
CCOC(=O)Cc1csc(NC(=O)CSc2nnc(-c3ccncc3)n2Cc2ccco2)n1	0	0	0	0	0	0
Cc1cccc(-c2nc(CSCC(=O)N3CCN(Cc4ccc5c(c4)OCO5)CC3)c(C)o2)c1	0	0	0	0	58	0
C=CCn1c(=O)c2ccccc2n2c(SCc3nc(N)nc(Nc4ccccc4C)n3)nnc12	0	0	0	0	0	30.4
O=C(Nc1cccc(-c2nc3ccccc3[nH]2)c1)c1cccc(NC(=O)c2ccco2)c1	0	0	0	0	0	43
COc1cccc(Cn2nnc(C(=O)NCc3ccc(F)cc3)c2N)c1	0	0	0	0	0	32.1
COC(=O)c1ccc(-n2c(C)cc(/C=N/n3cnnc3)c2C)cc1	0	0	18.6	0	0	0
COCCOC(=O)c1[nH]c2c(c1C)C(=O)CC(c1ccccc1)C2 (stereo not given)	0	0	0	-	-	66.7
CCN1CCN(c2nc3sc4c(c3c3ncnn23)CC(C)CC4)CC1 (stereo not given)	0	0	0	0	0	0
COc1nc(NCC(C)C)nc(Oc2ccc(=O)n(-c3ccccc3)n2)n1	0	0	0	0	0	0
CCOC(=O)c1[nH]c2c(c1C)C(=O)CC(c1ccco1)C2 (stereo not given)	53.1	0	0	0	0	74.5
COC(=O)c1sc2ccccc2c1C(=O)OC	0	0	10.9	0	0	0
Cc1c(C(=O)OCCOC(C)C)[nH]c2c1C(=O)CC(c1ccco1)C2 (stereo not given)	62.8	0	0	0	0	81.1
COc1ccccc1NC(=O)CN(c1ccc(C)cc1)S(=O)(=O)c1c(C)n[nH]c1C	63.1	0	0	0	0	0
Nc1nc2ccc(OC(F)(F)F)cc2s1	-	23.7	0	0	0	0
O=C(OCCN1C(=O)CCC1=O)c1ccc(S(=O)(=O)N2CCCCC2)cc1	0	0	0	0	0	0
Cc1ccc(-c2nc3ccccc3[nH]2)cc1NC(=O)c1ccco1	0	0	0	0	0	0
CN1CCN(CC(=O)N2CCn3c4c(c5cc(C6CCCCC6)ccc53)CCCC42)CC1 (stereo not given)	0	0	0	0	0	0
c1cc(-c2nnc3sc(C4CCCCC4)nn23)ccn1	-	0	16.7	0	0	0
CCOc1ccc(N(CC(=O)Nc2ccccc2C)S(=O)(=O)c2c(C)noc2C)cc1	0	0	0	0	0	46.3
O=C(O)C1CCCCC1C(=O)NCCc1ccc(Cl)cc1 (stereo not given)	0	0	21.3	0	0	0
CCOC(=O)c1cccc(NC(=O)C2CCCN2S(=O)(=O)c2cccc3cccnc23)c1 (stereo not given)	0	0	0	0	0	0
CC1CN(C(=O)CN2C(=O)NC3(CCCCCCC3)C2=O)CC(C)O1 (stereo not given)	0	0	19.7	0	0	0
Cc1ccc(CNC(=O)c2sccc2-n2cccc2)cc1	0	0	0	0	0	0
SMILES	5-HT1A blocker	HTR1A agonist	5HT1E ag	S1P3 agonist	S1P1 ag pot	HTR1E antagonist
Oc1ccc(COCc2ccccc2)c2cccnc12	0	0	0	0	0	47.3
CSCC[C@H](NC(=O)NCc1ccccc1F)C(=O)O	0	0	0	0	0	0
Cc1cc(/C=N/n2cnnc2)c(C)n1-c1cc(Cl)ccc1Cl	51.6	0	0	0	0	39.7
O=C(Cn1cccc1)NCc1cccs1	0	0	0	0	0	0
Cc1cccc(OCCCc2c(C)n[nH]c2C)c1	0	0	0	0	0	0
CCOc1cc(S(=O)(=O)NC2CCCC2)ccc1Cl	0	0	15.1	0	-	0
